Data on six compounds can be found in ChEMBL document CHEMBL5653629, “Novel Class of Potent and Cellularly Active Inhibitors Devalidates MTH1 as Broad-Spectrum Cancer Target” (ACS Chem Biol, 2017).

The test system of data set [1] is U2OS. In words: Cytotoxicity against human U2OS cells assessed as reduction in cell viability by measuring nuclei count at 30 uM incubated for 72 hrs by high content analysis. It counts as functional, cell-based. Put shortly:
(§1)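 U2OS cells were immunostained for 8-oxo-dG and DNA, then imaged by high content analysis. Average nuclear 8-oxo-dG intensity and average nuclear count were measured together.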

Data set [2] relates to U2OS. In words: Upregulation of nuclear 8-oxo-dG level in human U2OS cells at 1 to 2 uM incubated for 72 hrs by high content analysis. As to conditions: dose 1-2 µM. It counts as functional, cell-based. Put shortly:
as §1

Data set [3] in a line: Apparent permeability across apical to basolateral side in human Caco-2 cells at 2 uM incubated for 2 hrs by LC/MS/MS analysis. It counts as ADME, cell-based.
A further data set relates to A549. In words: cells. The following applies: Homo sapiens, A549, 144 h.
Data set [4] concerns HeLa. In words: Upregulation of MUTYH mRNA level in human HeLa cells at 1 uM incubated for 6 days by qPCR analysis. It counts as functional, cell-based. As to conditions: time 6.0 day.
Another data set has as its system SW480. In words: cells. As to conditions: Homo sapiens, SW480, 144 h.
Data set [5] is described as follows: Metabolic stability in human liver microsomes assessed as clearance at 1 uM measured for 2 to 60 mins by LC-MS/MS analysis. It counts as ADME, Microsome. The following applies: time 2-60 min.
The nature of data set [6]: Cytotoxicity against HMEC cells assessed as cell growth inhibition incubated for 144 hrs by alamarblue staining based assay. It counts as toxicity. As to conditions: human.
The nature of data set [7]: Distribution coefficient, logD of compound at pH 7.5 by HPLC analysis. It counts as physicochemical. The following applies: octanol/water.
A short description of data set [8]: Metabolic stability in human liver microsomes assessed as maximum bioavailability at 1 uM measured for 2 to 60 mins by LC-MS/MS analysis. It counts as ADME, Microsome. The following applies: time 2-60 min, read-out: Fmax.
The subject of data set [9] is HeLa. In words: Upregulation of OGG1 protein level in human HeLa cells at 1 uM by Western blot analysis. It counts as functional, cell-based. Put shortly:
(§2)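 HeLa cells were treated and probed by Western blot for MTH2, OGG1, MUTYH and MTH1. HSP90 served as loading control.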

For data set [10], the system named is U2OS. In words: cells. As to conditions: Homo sapiens, 144 h.
In a further data set the test system is MDA-MB-231. In words: cells. The following applies: Homo sapiens, MDA-MB-231, 144 h.
Data set [11] can be described thus: Protein binding in mouse plasma assessed as free fraction. It counts as ADME, cell-free.
Data set [12] concerns HeLa. In words: Upregulation of OGG1 mRNA level in human HeLa cells at 1 uM incubated for 6 days by qPCR analysis. It counts as functional, cell-based. As to conditions: time 6.0 day.
In data set [13] the test system is NCI-H358. In words: cells. The following applies: Homo sapiens, NCI-H358, 144 h.
Data set [14] in a line: Aqueous solubility of compound in pH 6.5. It counts as physicochemical. The following applies: buffer.
Data set [15] relates to HeLa. In words: cells. The following applies: Homo sapiens, 144 h.
The subject of data set [16] is NCI-H358. In words: Induction of DNA double strand breaks in human NCI-H358 cells assessed as increase in gamma-H2AX expression at 0.005 to 12 micromol/L incubated for 72 hrs by high content analysis. The following applies: NCI-H358, 72 h.
Data set [17] in a line: Metabolic stability in Han Wistar rat hepatocytes using well-stirred liver model assessed as clearance at 1 uM measured for 2 to 90 mins by LC-MS/MS analysis. It counts as ADME, cell-based, Hepatocyte. As to conditions: time 2-90 min.
Data set [18] can be described thus: Metabolic stability in Han Wistar rat hepatocytes using well-stirred liver model assessed as maximum bioavailability at 1 uM measured for 2 to 90 mins by LC-MS/MS analysis. It counts as ADME, Hepatocyte. The following applies: time 2-90 min, route po, read-out: Fmax.
In data set [19] the test system is NCI-H460. In words: cells. The following applies: Homo sapiens, NCI-H460, 144 h.
Data set [20] deals with MCF7. In words: cells. As to conditions: Homo sapiens, MCF7, 144 h.
The subject of data set [21] is HeLa. In words: Upregulation of MUTYH protein level in human HeLa cells at 1 uM by Western blot analysis. It counts as functional, cell-based. Put shortly:
as §2

The subject of data set [22] is U2OS. In words: Upregulation of nuclear 8-oxo-dG level in human U2OS cells at 2 to 10 uM incubated for 72 hrs by high content analysis. The following applies: dose 2-10 µM. It counts as functional, cell-based. Put shortly:
as §1

Data set [23] is described as follows: Toxicity in NMRI nude mouse assessed as body weight loss upto 250 mg/kg, po qd for 7 days. As to conditions: in vivo, 168 h, time 7 day. It counts as organism-based. Put shortly: (§3)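 Female NMRI nude mice received oral doses in PEG/water (80:20), escalated step-wise from 25 to 250 mg/kg over 7 days. Body weight, overt toxicity and mortality were monitored, and observation was extended a further 7 days to catch latent toxicity.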

Data set [24] relates to NCI-H358. In words: Induction of DNA double strand breaks in human NCI-H358 cells assessed as increase in gamma-H2AX expression at 12.4 uM incubated for 72 hrs by high content analysis. It counts as functional, cell-based. Put shortly:
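NCI-H358 cells were immunostained for γH2AX and DNA and analysed by high content imaging. The highest concentration tested was 12.4 µM, and EC50 was taken for DSB induction.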

For data set [25], the system named is NCI-H460. In words: Antitumor activity against human NCI-H460 cells xenografted in NMRI nude mouse assessed as reduction in tumor weight at 100 mg/kg, po measured for 10 days. The following applies: time 10.0 day.
Data set [26] relates to U2OS. In words: Effect on nuclear 8-oxo-dG level in human U2OS cells at 10 to 30 uM incubated for 72 hrs by high content analysis. It counts as functional, cell-based. The following applies: dose 10-30 µM. Put shortly: as §1
Data set [27] can be described thus: Toxicity in NMRI nude mouse assessed as drug tolerability at 25 to 250 mg/kg, po qd for 7 days. It counts as organism-based. The following applies: in vivo, 168 h, dose 25-250 mg/kg, time 7 day. Put shortly:
as §3

For data set [28], the system named is NCI-H460. In words: Antitumor activity against human NCI-H460 cells xenografted in NMRI nude mouse assessed as reduction in tumor volume at 100 mg/kg, po measured for 10 days. As to conditions: time 10.0 day.
The subject of data set [29] is CT26. In words: Antitumor activity against mouse CT26 cells xenografted in NMRI nude mouse assessed as reduction in tumor volume at 100 mg/kg, po measured for 12 days. It counts as functional, organism-based. As to conditions: time 12.0 day.
Data set [30] concerns CT26. In words: Additive antitumor activity against mouse CT26 cells xenografted in NMRI nude mouse assessed as reduction in tumor growth at 100 mg/kg, po along with radiation treatment measured for 12 days. It counts as functional, organism-based. As to conditions: time 12.0 day.
Data set [31] concerns CT26. In words: Antitumor activity against mouse CT26 cells xenografted in NMRI nude mouse assessed as reduction in tumor weight at 100 mg/kg, po measured for 12 days. The following applies: time 12.0 day. It counts as functional, organism-based.
Data set [32] concerns MCF7. In words: Inhibition of colony formation of human MCF7 cells at 0.1 to 10 uM measured after 15 days by soft agar assay. The following applies: dose 0.1-10 µM, time 15.0 day. It counts as functional, cell-based.
In data set [33] the test system is U2OS. In words: Effect on nuclear 8-oxo-dG level in human U2OS cells at 10 to 30 uM incubated for 72 hrs in presence of LCS1 by high content analysis. It counts as functional, cell-based. As to conditions: dose 10-30 µM.
Data set [34] has as its system U2OS. In words: Upregulation of nuclear 8-oxo-dG level in human U2OS cells at 100 to 300 nM incubated for 72 hrs by high content analysis. It counts as functional, cell-based. The following applies: dose 100-300 nM. Put shortly:
as §1

Each structure is given as a SMILES string. In brackets after ≈: the same amount, converted by molar mass. Activity calls are given as the source filed them. No cut-off for these calls is given here.

`Cc1cccc(-n2ncc(Cl)c(Cl)c2=O)c1`: the result in the data set with U2OS [1] was Active.
Regarding `CC(C)(C)c1cnc(CSc2cnc(NC(=O)C3CCNCC3)s2)o1`, the result in the data set on U2OS [2] was Active.
On to `Nc1nc(NC2CC2)cc(-c2cccc(Cl)c2Cl)n1`, for which the Papp A→B at 2 h, 2 µM in [3] stood at 30.7 ×10⁻⁶ cm/s. Moreover, the GI50 in the data set on A549 is 4 µM; with SW480, 5.3 µM; in the data set on U2OS [10] it was 2.6 µM; in the data set on MDA-MB-231, 6.3 µM; in the data set on NCI-H358 [13], 4.9 µM; with HeLa [15] it was 4.2 µM. The concentration for 50% growth inhibition (GI50) amounted to 7.1 µM with NCI-H460 [19] and 3.5 µM in the data set with MCF7 [20]. The outcome with HeLa [4], with HeLa [9], in the data set with HeLa [12] and in the data set on HeLa [21] was inactive. Moreover, the CLH in data set [5] came out at 10.7 mL/min/kg. The GI50 at 144 h in data set [6] was found to be 3.2 µM. The compound also gave a logD in [7] of 2.5. For the same compound, the Fh at 1 µM was 51% in [8] and 54% in data set [18]. The fraction unbound in data set [11] came out at 0.04. Also, the result in the data set with U2OS [1] was Active. For the same compound, the solubility in data set [14] is 38 µg/mL (≈ 129 µM). For the same compound, the EC50 in the data set with NCI-H358 [16] came to 3.11 µM. Further, the CLhep predicted at 1 µM in data set [17] is 32 mL/min/kg.
For `Cc1cc(Nc2cc(N3CCN(C)CC3)nc(Sc3ccc(NC(=O)C4CC4)cc3)n2)n[nH]1`, the outcome in the data set with U2OS [22] was Active.
Take `CCNC(=O)c1cc2c(N3CCOC[C@@H]3C)ccnc2[nH]1`: in [3], the Papp A→B at 2 h, 2 µM is 14.8 ×10⁻⁶ cm/s. In addition, the outcome with HeLa [4], in the data set with NCI-H358 [24], in the data set on NCI-H460 [25], with HeLa [9], in the data set on HeLa [12] and with U2OS [26] was inactive. Moreover, the outcome with NCI-H460 [28], with CT26 [29], in the data set on CT26 [30], in the data set with CT26 [31], in the data set on U2OS [33] and with HeLa [21] was inactive. Also, the CLH in data set [5] was 4.83 mL/min/kg. In addition, the GI50 at 144 h in data set [6] is greater than 30 µM. Also, the logD in data set [7] is 1.6. For the same compound, the Activity in [23] is less than 10%; in data set [27], “Non-Toxic”. Also, the Fh at 1 µM turned out to be 78% in data set [8] and 87% in data set [18]. Further, the fraction unbound in [11] is 0.48. In [14], this compound gave a solubility of 288 µg/mL (≈ 999 µM). Moreover, the CLhep predicted at 1 µM in [17] was 9 mL/min/kg. Moreover, the inhibition result in the data set on MCF7 [32] is “inactive”.
As to `CC[C@@H]1C(=O)N(C)c2cnc(Nc3ccc(C(=O)N[C@H]4CC[C@H](N5CCN(CC6CC6)CC5)CC4)cc3OC)nc2N1C(C)C`, the outcome in the data set with U2OS [34] was Active.
